Reference: ChEMBL document CHEMBL1156501, “Ibogaine, a noncompetitive inhibitor of serotonin transport, acts by stabilizing the cytoplasm-facing state of the transporter” (J Biol Chem, 2007)
Active and inactive are the calls of the source. No cut-off for these calls is given here.

B1: Sodium-dependent serotonin transporter (Rattus norvegicus), P31652 (protein)
chain: METTPLNSQKVLSECKDREDCQENGVLQKGVPTTADRAEPSQISNGYSAVPSTSAGDEASHSIPAATTTLVAEIRQGERETWGKKMDFLLSVIGYAVDLGNIWRFPYICYQNGGGAFLLPYTIMAIFGGIPLFYMELALGQYHRNGCISIWRKICPIFKGIGYAICIIAFYIASYYNTIIAWALYYLISSLTDRLPWTSCTNSWNTGNCTNYFAQDNITWTLHSTSPAEEFYLRHVLQIHQSKGLQDLGTISWQLTLCIVLIFTVIYFSIWKGVKTSGKVVWVTATFPYIVLSVLLVRGATLPGAWRGVVFYLKPNWQKLLETGVWVDAAAQIFFSLGPGFGVLLAFASYNKFNNNCYQDALVTSVVNCMTSFVSGFVIFTVLGYMAEMRNEDVSEVAKDAGPSLLFITYAEAIANMPASTFFAIIFFLMLITLGLDSTFAGLEGVITAVLDEFPHIWAKRREWFVLIVVITCVLGSLLTLTSGGAYVVTLLEEYATGPAVLTVALIEAVAVSWFYGITQFCSDVKEMLGFSPGWFWRICWVAISPLFLLFIICSFLMSPPQLRLFQYNYPHWSIVLGYCIGMSSVICIPTYIIYRLISTPGTLKERIIKSITPETPTEIPCGDIRMNAV

Experiments:
[1] = target: T1, Sodium-dependent serotonin transporter (Homo sapiens, UniProt P31645)
T1 sequence (P31645 whole entry): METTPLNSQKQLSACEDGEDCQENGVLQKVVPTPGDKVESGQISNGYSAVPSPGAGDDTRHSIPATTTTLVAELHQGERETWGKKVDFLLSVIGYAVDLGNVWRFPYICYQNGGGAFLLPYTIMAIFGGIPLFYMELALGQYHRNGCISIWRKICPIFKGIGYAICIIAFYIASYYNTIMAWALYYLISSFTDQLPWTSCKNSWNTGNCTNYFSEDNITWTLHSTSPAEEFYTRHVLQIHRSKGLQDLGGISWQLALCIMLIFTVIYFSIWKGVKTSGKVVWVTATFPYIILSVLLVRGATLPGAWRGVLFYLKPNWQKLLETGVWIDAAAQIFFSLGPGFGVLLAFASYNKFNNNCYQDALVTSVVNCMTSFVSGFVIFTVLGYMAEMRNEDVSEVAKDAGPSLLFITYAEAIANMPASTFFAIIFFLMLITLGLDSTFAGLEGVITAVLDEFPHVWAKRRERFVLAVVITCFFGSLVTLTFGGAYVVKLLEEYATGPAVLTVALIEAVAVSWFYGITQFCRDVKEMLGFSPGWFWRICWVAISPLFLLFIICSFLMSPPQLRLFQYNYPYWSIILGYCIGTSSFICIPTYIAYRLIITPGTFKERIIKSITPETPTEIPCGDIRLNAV

[2] = target: T1, Sodium-dependent serotonin transporter; test: Displacement of [125I]beta-CIT from human SERT in human platelet membrane in presence of 5 uM ibogaine; type: cell membranes
[3] = target: T2, Sodium-dependent serotonin transporter (Rattus norvegicus, UniProt P31652); test: Inhibition of [3H]5HT uptake at rat SERT expressed in HeLa cells; type: cell-based
[4] = target: T2, Sodium-dependent serotonin transporter; test: Displacement of [125I]beta-CIT from rat SERT expressed in HeLa cells; type: cell-based
Rattus norvegicus [5] = species: Rattus norvegicus; test: Inhibition of 2-(aminoethyl)methanethiosulphonate hydrobromide-induced inactivation of rat SERT S277 mutant assessed as drug level causing half maximal protection from inactivation
How it was run: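 Membranes from HeLa cells expressing rat SERT S277C were treated with 50 μM MTSEA plus graded cocaine, ibogaine or 5-HT. After washing, residual [125I]β-CIT binding was measured. The drug concentration giving half-maximal protection from or potentiation of inactivation was fitted by nonlinear regression.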

Rattus norvegicus [6] = species: Rattus norvegicus; test: Effect on 2-(aminoethyl)methanethiosulphonate hydrobromide-induced inactivation of rat SERT X5C mutant
How it was run: (§1)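 Membranes from HeLa cells expressing rat SERT X5C or K279C (X5C background) were treated with 2 mM MTSEA plus graded ibogaine. Membranes were washed free of MTSEA and ibogaine, then residual binding was measured with 0.1 nM [125I]β-CIT for 1.5 h at room temperature.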

[7] = test system: Sodium-dependent serotonin transporter (Rattus norvegicus), P31652 [S404C]; test: Effect on 2-(aminoethyl)methanethiosulphonate hydrobromide-induced inactivation of rat SERT S404C mutant assessed as increase in rate constant for inactivation
How it was run: (§2)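 Membranes from HeLa cells expressing rat SERT cysteine mutants were filter-bound and treated for 10 min with a range of MTSEA concentrations plus 10 μM ibogaine, 5-HT or cocaine. After washing, residual 0.1 nM [125I]β-CIT binding was measured. The MTSEA concentration giving half-maximal inactivation was used to calculate the inactivation rate constant.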

[8] = test system: Sodium-dependent serotonin transporter (Rattus norvegicus), P31652 [T284C]; test: Effect on 2-(aminoethyl)methanethiosulphonate hydrobromide-induced inactivation of rat SERT T284C mutant assessed as increase in rate constant for inactivation
How it was run: as §2

[9] = test system: Sodium-dependent serotonin transporter (Rattus norvegicus), P31652 [S277C]; test: Effect on 2-(aminoethyl)methanethiosulphonate hydrobromide-induced inactivation of rat SERT S277C mutant assessed as increase in rate constant for inactivation
How it was run: as §2

[10] = test system: Sodium-dependent serotonin transporter (Rattus norvegicus), P31652 [Y107C]; test: Effect on 2-(aminoethyl)methanethiosulphonate hydrobromide-induced inactivation of rat SERT Y107C mutant assessed as increase in rate constant for inactivation
How it was run: as §2

[11] = test system: Sodium-dependent serotonin transporter (Rattus norvegicus), P31652 [V281C]; test: Effect on 2-(aminoethyl)methanethiosulphonate hydrobromide-induced inactivation of rat SERT V281C mutant assessed as increase in rate constant for inactivation
How it was run: as §2

Rattus norvegicus [12] = species: Rattus norvegicus; test: Effect on 2-(aminoethyl)methanethiosulphonate hydrobromide-induced inactivation of rat SERT K279 mutant
How it was run: as §1

Rattus norvegicus [13] = species: Rattus norvegicus; test: Effect on 2-(aminoethyl)methanethiosulphonate hydrobromide-induced inactivation of rat SERT […] mutant assessed as increase in rate constant for inactivation
How it was run: as §2

[14] = test system: Sodium-dependent serotonin transporter (Rattus norvegicus), P31652 [K272C]; test: Effect on 2-(aminoethyl)methanethiosulphonate hydrobromide-induced inactivation of rat SERT K272C mutant assessed as increase in rate constant for inactivation
How it was run: as §2

[15] = test system: Sodium-dependent serotonin transporter (Rattus norvegicus), P31652 [T276C]; test: Effect on 2-(aminoethyl)methanethiosulphonate hydrobromide-induced inactivation of rat SERT T276C mutant assessed as increase in rate constant for inactivation
How it was run: as §2

[16] = test system: Sodium-dependent serotonin transporter (Rattus norvegicus), P31652 [G273C]; test: Effect on 2-(aminoethyl)methanethiosulphonate hydrobromide-induced inactivation of rat SERT G273C mutant assessed as increase in rate constant for inactivation
How it was run: as §2

[17] = compound: COC(=O)[C@H]1[C@@H](OC(=O)c2ccccc2)C[C@@H]2CC[C@H]1N2C; test: (§3) Inhibition of [3H]5HT transport at rat SERT expressed in pig LLC-PK1 cells at 5 uM; type: cell-based
How it was run: (§4)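 LLC-PK1 cells stably expressing rat SERT were grown as monolayers. Uptake of [3H]5-HT at varied concentrations was measured for 5 min with or without 5 μM ibogaine. Nonspecific uptake was defined with 100 μM cocaine. Km and Vmax were fitted, with an Eadie-Hofstee plot also shown.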

[18] = compound: CC[C@H]1C[C@H]2C[C@H]3c4[nH]c5ccc(OC)cc5c4CCN(C2)[C@@H]13; test: as §3; type: cell-based
How it was run: as §4

Molecule	Activity (Rattus norvegicus [5])	Activity [7]	Activity [8]	Activity [9]	Activity [10]	Activity [11]	Activity (Rattus norvegicus [13])	Activity [14]	Activity [15]	Activity [16]	other results
COC(=O)[C@H]1[C@@H](c2ccc(I)cc2)C[C@@H]2CC[C@H]1N2C	–	–	–	–	–	–	–	–	–	–	Kd [1]: 0.88 nM; Kd [2]: 2.82 nM
CC[C@H]1C[C@@H]2C[C@H]3c4[nH]c5ccc(OC)cc5c4CCN(C2)[C@@H]13 [IBOGAINE]	–	–	–	–	–	–	–	–	–	–	IC50 [3]: 6300 nM; IC50 [4]: 2500 nM
COC(=O)[C@H]1[C@@H](OC(=O)c2ccccc2)C[C@@H]2CC[C@H]1N2C	0.58 µM	–	–	–	–	–	–	–	–	–	–
CC[C@H]1C[C@H]2C[C@H]3c4[nH]c5ccc(OC)cc5c4CCN(C2)[C@@H]13	0.98 µM	Active	Active	Active	Active	Active	Active	Active	Active	Active	Activity (Rattus norvegicus [6]): inactive; Activity (Rattus norvegicus [12]): inactive
NCCc1c[nH]c2ccc(O)cc12	0.68 µM	Active	inactive	Active	Active	Active	Active	Active	Active	Active	–
B1	–	–	–	–	–	–	–	–	–	–	Km [17]: 0.2 µM; Vmax [17]: 35.7 pmol/min/mg; Km [18]: 0.17 µM; Vmax [18]: 14 pmol/min/mg
